In brackets after ≈: the same amount, converted by molar mass. Activity calls are given as the source filed them. No cut-off for these calls is given here.
Tests used:
Brain [1] = experiment: Increase in GABA release in mouse cortical brain slice at 20 ug/mL upto 180 seconds; assay type: functional, tissue-based
Summary of the method: (§1)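 Anterior cortex slices (250-300 um) cut by hand after decapitation, held at 4 °C in oxygenated modified Krebs-Ringer (pH 7.4) with amino-oxyacetic acid 10.0 uM, then 10 min in basal medium at 37 °C. Compound at a final 20.0 ug/mL; aliquots sampled at 0.5-3.0 min. GABA and glutamate measured by HPLC after O-phthaldialdehyde derivatization and expressed per mg slice protein. Untreated control; mean ± SEM, 3 independent experiments.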

Aorta [2] = experiment: Vasorelaxation activity in Wistar rat endothelium-intact thoracic aortic ring assessed as inhibition of noradrenaline-induced contraction; assay type: functional, tissue-based
Summary of the method: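 Thoracic aortic rings (3-5 mm) with endothelium intact, held at 3 g tension in Krebs solution at 37 °C, pH 7.4, gassed O2/CO2 19:1. Isometric tension recorded. Rings precontracted with noradrenaline 0.3 uM, then given cumulative concentrations. Relaxation taken from tone before and after addition. Vehicle and positive control run in parallel.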

Aorta [3] = experiment: Vasorelaxation activity in Wistar rat endothelium-removed thoracic aortic ring assessed as inhibition of noradrenaline-induced contraction; assay type: functional, tissue-based
Summary of the method: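 Endothelium removed from the rings, confirmed by absence of relaxation to carbachol 1 uM. Rings held at 3 g in oxygenated Krebs (37 °C, pH 7.4) and precontracted with noradrenaline 0.3 uM. Cumulative concentration-response curves recorded isometrically. Relaxation calculated by comparing tone before and after compound addition.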

Brain [4] = experiment: Increase in GABA release in mouse cortical brain slice at 20 ug/mL after 30 seconds; assay type: functional, tissue-based; summary of the method: as §1
Brain [5] = experiment: Increase in glutamic acid release in mouse cortical brain slice assessed per mg of protein at 20 ug/mL upto 180 seconds; assay type: functional; summary of the method: as §1
[6] = system: Mycobacterium tuberculosis; experiment: Antimycobacterial activity against Mycobacterium tuberculosis by microplate blue alamar assay; assay type: functional
Summary of the method: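 Modified microplate Alamar Blue assay (MABA) against M. tuberculosis. Pure compounds tested over 100.00 to 3.13 µg/mL. Activity recorded as the minimal inhibitory concentration (MIC).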

For `CCCCCC1CCCCCCCCCC(=O)O[C@@H]2[C@@H](O[C@@H]3O[C@@H](C)[C@H](OC(=O)CCCCCCCCC[C@@H](CCCCC)O[C@@H]4O[C@H](C)[C@@H](O)[C@H](O)[C@H]4O[C@@H]4O[C@H](CO)[C@@H](O)[C@H](O)[C@H]4O[C@@H]4O[C@@H](C)[C@H](O[C@@H]5O[C@H](C)[C@@H](OC(=O)C(C)CC)[C@H](O)[C@H]5O)C(O)C4OC(=O)C(C)C(C)O)[C@@H](O)[C@@H]3O)[C@H](C)O[C@@H](O[C@H]3[C@H](O[C@H]4[C@H](O1)O[C@H](C)[C@@H](O)[C@@H]4O)O[C@H](COC(=O)C(C)C(C)O)[C@@H](O)[C@@H]3O)[C@@H]2OC(=O)C(C)C(C)O` (stereo partly drawn) [TYRIANTHIN A], the Activity (Brain [1]) was “Active”, the Emax (Aorta [2]) was 81.8% and the IC50 (Aorta [2]) was 240 nM. The Activity (Aorta [3]) was “inactive”, the Activity (Brain [4]) was “Active” and the Activity (Brain [5]) was 100 pmol. The MIC [6] was 100 µg/mL (≈ 47.7 µM).
With `CCCCCC1CCCCCCCCCC(=O)O[C@@H]2[C@@H](O[C@@H]3O[C@@H](C)[C@H](OC(=O)CCCCCCCCC[C@@H](CCCCC)O[C@@H]4O[C@H](C)[C@@H](O)[C@H](O)[C@H]4O[C@@H]4O[C@H](CO)[C@@H](O)[C@H](O)[C@H]4O[C@@H]4O[C@@H](C)[C@H](O[C@@H]5O[C@H](C)[C@@H](O)[C@H](O)[C@H]5O)C(O)C4OC(=O)CCC)[C@@H](O)[C@@H]3O)[C@H](C)O[C@@H](O[C@H]3[C@H](O[C@H]4[C@H](O1)O[C@H](C)[C@@H](O)[C@@H]4O)O[C@H](COC(=O)C(C)C(C)O)[C@@H](O)[C@@H]3O)[C@@H]2OC(=O)C(C)C(C)O` (stereo partly drawn) [TYRIANTHIN B] the Activity (Brain [1]) was “inactive”, the IC50 (Aorta [2]) was 140 nM and the Activity (Aorta [3]) was “inactive”. The Activity (Brain [4]) was “Active”, the Activity (Brain [5]) was 180 pmol and the MIC [6] was 100 µg/mL (≈ 50.5 µM).
